Laboratory results: ChEMBL document CHEMBL3526011, “Metabolic activation of mefenamic acid leading to mefenamyl-S-acyl-glutathione adduct formation in vitro and in vivo in rat” (Drug Metab Dispos, 2012)
Values belong to the compound of their own block, whether it stands above or below them.

What was measured:
[1] = Half life in rat hepatocytes; type: ADME, cell-based, Hepatocyte
Summary of the method: (§1)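 Authentic acyl-SG thioesters or acyl glucuronide (1 µM) incubated with rat hepatocytes (2 million cells/ml). Quenched at 0–30 min and analysed by LC-MS/MS for % remaining; average of two incubations per time point; half-life derived from the decline.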

[2] = test system: Hepatocyte; test: Drug level in rat hepatocytes treated with 100 uM MFA by reverse phase LC-MS/MS analysis; type: ADME, cell-based
Summary of the method: (§2)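 Rat hepatocytes at 2 million viable cells/ml in William's E (pH 7.4) at 37°C under 95% O2/5% CO2, with 100 µM MFA for up to 60 min. Quench times 0–60 min; n=3 incubations per point across three separate studies. Acyl-SG and glucuronide quenched with acidic acetonitrile plus CBZ; acyl-CoA quenched with acetonitrile plus CBZ, then hexane extraction. Positive-ion LC-MS/MS MRM; quantified from analyte/CBZ standard curves.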

[3] = test system: Hepatocyte; test: Drug level in rat hepatocytes treated with at 100 uM MFA by LC-MS/MS analysis in presence of 1000 uM (-)-borneol (reference value: 9.1 +/- 4.5); type: ADME, cell-based
Summary of the method: (§3)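 Rat hepatocytes (2 million cells/ml, 0.5 ml) with 100 µM MFA for 10 min, with or without 1000 µM (−)-borneol (glucuronidation inhibitor; DMSO stock, 0.1% v/v final in controls) or 1000 µM lauric acid (acyl-CoA formation inhibitor; aqueous stock, pH 7). Triplicate incubations; LC-MS/MS MRM; results given as nM and as % of control, mean ± S.D.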

[4] = test system: Hepatocyte; test: Drug level in rat hepatocytes treated with at 100 uM MFA by LC-MS/MS analysis in presence of 1000 uM Lauric acid (reference value: 9.1 +/- 4.5); type: ADME, cell-based; summary of the method: as §3
[5] = test system: Hepatocyte; test: Drug level in rat hepatocytes treated with 15.6 uM MFA by LC-MS/MS analysis; type: ADME, cell-based
Summary of the method: (§4)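 Rat hepatocytes (2 million cells/ml, William's E pH 7.4, 37°C, 95% O2/5% CO2) incubated 10 min with MFA at 0.8–500 µM (11 levels). Quenched and processed for LC-MS/MS MRM of the acyl-SG, acyl glucuronide and acyl-CoA derivatives. Three separate experiments, n=3 incubations per concentration; mean ± S.D.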

[6] = Stability in potassium phosphate buffer at 1 uM at pH 7.4 at 37 degC; type: physicochemical; settings: pH 7.4, 1 µM
Summary of the method: (§5)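 Acyl-CoA and acyl glucuronide (1 µM, separate incubations) in 0.1 M potassium phosphate, pH 7.4, 37°C, without GSH. Quenched at 0, 5, 8 and 15 h, n=3 per time point; % remaining determined by LC-MS/MS.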

[7] = test system: GST; test: (§6) Stability in rat liver GST assessed as degradation at 1 uM after 30 mins relative to control; type: ADME, tissue-based; settings: rat liver GST
Summary of the method: (§7)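 Acyl-SG thioesters (1 µM) in 0.1 M phosphate buffer, pH 7.4, 37°C (0.2 ml), with or without rat liver GST at 3 units/ml. Duplicates per time point, quenched at 0–60 min with acidic acetonitrile plus CBZ and analysed directly by LC-MS/MS. Degradation at 30 min expressed relative to the no-GST control.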

[8] = Drug level in phosphate buffer treated with 1 uM MFA SCoA at pH 7.4 at 37 degC in presence of GSH after 60 mins; type: physicochemical; settings: pH 7.4, 1 h
Summary of the method: (§8)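 Acyl-CoA or acyl glucuronide (1 µM) in 0.1 M potassium phosphate, pH 7.4, 37°C, with 10 mM GSH, n=3. Quenched at 0, 15, 30, 45 and 60 min with acetonitrile/3% formic acid containing 1 µM CBZ. The acyl-SG product was measured by LC-MS/MS; mean ± S.D.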

[9] = Drug level in phosphate buffer treated with 1 uM I-SCoA at pH 7.4 at 37 degC in presence of GSH after 60 mins; type: physicochemical; settings: pH 7.4, 1 h; summary of the method: as §8
[10] = as §6; type: ADME, tissue-based; settings: 0.5 h, 1 µM; summary of the method: as §7
[11] = test system: Hepatocyte; test: Retention time in rat hepatocytes treated with 100 uM MFA by positive ion LC-MS/MS analysis; type: ADME, cell-based; summary of the method: as §2
[12] = test system: Hepatocyte; test: Drug level in rat hepatocytes treated with 500 uM MFA by LC-MS/MS analysis; type: ADME, cell-based; summary of the method: as §4
[13] = test system: Hepatocyte; test: Drug level in cryopreserved human hepatocytes treated with 100 uM MFA at 10 mins incubation; type: ADME, cell-based
Summary of the method: (§9)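 Human hepatocytes, either cryopreserved 20-donor pooled or a single-donor suspension, thawed or warmed at 37°C, washed in William's E (pH 7.4, 4 mM L-glutamate). Cells at 2 million viable/ml, >95% trypan-blue viability. Incubated with 100 µM MFA at 37°C under 95% O2/5% CO2 with orbital shaking, n=3 per time point. Quench: acetonitrile/3% formic acid with CBZ internal standard; LC-MS/MS MRM.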

[14] = Half life in rat hepatocytes at 1 uM; type: ADME, cell-based, Hepatocyte; summary of the method: as §1
[15] = test system: Hepatocyte; test: Drug level in rat hepatocytes treated with at 100 uM MFA by LC-MS/MS analysis in presence of 1000 uM (-)-borneol (reference value: 619 +/-158); type: ADME, cell-based; summary of the method: as §3
[16] = test system: Hepatocyte; test: Drug level in single-donor human hepatocytes in suspension treated with 100 uM MFA at 60 mins incubation; settings: 1 h
[17] = test system: Hepatocyte; test: Drug level in rat hepatocytes treated with at 100 uM MFA by LC-MS/MS analysis in presence of 1000 uM Lauric acid (reference value: 619 +/-158); type: ADME, cell-based; summary of the method: as §3
[18] = Half life in potassium phosphate buffer at 1 uM at pH 7.4 at 37 degC; type: physicochemical; summary of the method: as §5
[19] = test system: Hepatocyte; test: Drug level in rat hepatocytes treated with 62.5 uM MFA by LC-MS/MS analysis; type: ADME, cell-based; summary of the method: as §4
[20] = test system: Hepatocyte; test: Drug level in rat hepatocytes treated with 100 uM MFA after 60 mins; type: ADME, cell-based; settings: 1 h; summary of the method: as §2
[21] = Drug level in Sprague-Dawley rat bile treated with 100 mg/kg, ip MFA after 6 hrs by LC-MS/MS analysis; type: ADME, organism-based; set-up: dose 100 mg/kg, route intraperitoneal; settings: in vivo
Summary of the method: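 Male Sprague-Dawley rats (300–330 g, n=3) with bile-duct cannulas, housed in metabolic cages; MFA 100 mg/kg i.p. in water, pH 7.0. Artificial bile-salt supplement infused via duodenal cannula at 1 ml/h. Bile collected over 6 h into phosphoric acid on wet ice, centrifuged, and the supernatant quantified by LC-MS/MS against a linear standard curve of analyte/CBZ peak-area ratios.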

[22] = test system: Hepatocyte; test: Drug level in rat hepatocytes treated with at 100 uM MFA by LC-MS/MS analysis in presence of 1000 uM Lauric acid (reference value: 334 +/- 76); type: ADME, cell-based; summary of the method: as §3
[23] = Increase in drug level in phosphate buffer treated with 1 uM MFA-1-beta-O-G at pH 7.4 at 37 degC in presence of GSH/rat liver GST after 60 mins
Summary of the method: (§10)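 Acyl-CoA or acyl glucuronide (1 µM) with 10 mM GSH in 0.1 M potassium phosphate, pH 7.4, 37°C, additionally fortified with rat liver GST (3 units/ml). Up to 60 min; acyl-SG formation measured by LC-MS/MS and compared with incubations lacking GST.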

[24] = test system: Hepatocyte; test: Drug level in rat hepatocytes treated with at 100 uM MFA by LC-MS/MS analysis in presence of 1000 uM (-)-borneol (reference value: 334 +/- 76); type: ADME, cell-based; summary of the method: as §3
[25] = Increase in drug level in phosphate buffer treated with 1 uM MFA-SCoA at pH 7.4 at 37 degC in presence of GSH/rat liver GST after 60 mins; summary of the method: as §10
[26] = Drug level in phosphate buffer treated with 1 uM MFA-1-beta-O-G at pH 7.4 at 37 degC in presence of GSH after 60 mins; type: physicochemical; settings: pH 7.4, 1 h; summary of the method: as §8
[27] = test system: Hepatocyte; test: Drug level in human hepatocytes treated with 100 uM MFA by sensitive LC-MS/MS MRM analysis; type: ADME, cell-based; summary of the method: as §9
[28] = Drug metabolism in rat hepatocytes assessed as MFA-SCoA by LC-MS/MS analysis; type: ADME, cell-based, Hepatocyte; summary of the method: as §4
[29] = Drug metabolism in rat hepatocytes assessed as MFA-SCoA at 100 uM by reverse phase LC-MS/MS analysis; type: ADME, cell-based, Hepatocyte; summary of the method: as §2
[30] = Drug metabolism in rat hepatocytes assessed as MFA-SG at 100 uM by sensitive LC-MS/MS MRM analysis; type: ADME, cell-based, Hepatocyte; summary of the method: as §2
[31] = Drug metabolism in rat hepatocytes assessed as I-SG thioester at 100 uM at 10 mins incubation by LC-MS/MS analysis; type: ADME, cell-based, Hepatocyte
Summary of the method: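 Rat hepatocytes (2 million cells/ml, William's E pH 7.4, 37°C, 95% O2/5% CO2) incubated with (R)-ibuprofen 100 µM for 10 min, n=3. Quenched with acetonitrile/3% formic acid containing CBZ. The acyl-SG thioester was quantified by LC-MS/MS against a linear acyl-SG/CBZ peak-area-ratio standard curve.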

[32] = Drug metabolism in human hepatocytes assessed as MFA-SG at 100 uM by sensitive LC-MS/MS MRM analysis; type: ADME, cell-based, Hepatocyte; summary of the method: as §9
[33] = Drug metabolism in rat hepatocytes assessed as MFA-1-beta-O-G at 100 uM by positive ion LC-MS/MS analysis; type: ADME, cell-based, Hepatocyte; summary of the method: as §2
[34] = Drug metabolism in rat hepatocytes assessed as acyl migration isomers at 100 uM by positive ion LC-MS/MS analysis; type: ADME, cell-based, Hepatocyte
[35] = Drug metabolism in human hepatocytes assessed as MFA-SCoA at 100 uM by reverse phase LC-MS/MS analysis; type: ADME, cell-based, Hepatocyte
Summary of the method: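 MFA 100 µM with human hepatocytes (2 million viable cells/ml, William's E pH 7.4, 37°C, 95% O2/5% CO2). For the acyl-CoA thioester, quench was acetonitrile without formic acid plus CBZ, followed by hexane extraction. The aqueous layer was analysed by positive-ion LC-MS/MS MRM (m/z 991→224 and 484).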

Retention_time [11]: 11 min
Drug metabolism [12]: 460 nM
Drug metabolism [13]: 3.5 µM
half-life at 1 µM [14]: > 60 min
Drug metabolism [15]: 55.1 nM
Drug metabolism [16]: 18.6 µM
Drug metabolism [17]: 198 nM
half-life at 1 µM [18]: 990 min
Drug metabolism [19]: 700 nM
Drug metabolism [20]: 1560 nM
Drug uptake [21]: 2000 µg
Compound: Cc1cccc(Nc2ccccc2C(=O)O[C@@H]2O[C@H](C(=O)O)[C@@H](O)[C@H](O)[C@H]2O)c1C

Drug metabolism [22]: 113 nM
Drug metabolism [24]: 387 nM
Drug metabolism [2]: metabolite_detected
Drug metabolism [12]: 230 nM
Drug metabolism [13]: 0.001 µM
Drug metabolism [26]: 2.7 nM
Drug metabolism [20]: 50 nM
Drug uptake [21]: 17.4 µg
Drug metabolism [8]: 208 nM
Drug metabolism [27]: metabolite_detected
Compound: Cc1cccc(Nc2ccccc2C(=O)SC[C@H](NC(=O)CC[C@H](N)C(=O)O)C(=O)NCC(=O)O)c1C
fold change (FC) [23]: 6
fold change (FC) [25]: 1.3

Drug metabolism [28]: Dose-dependent effect
Drug metabolism [29]: metabolite_detected
Drug metabolism [30]: metabolite_detected
Drug metabolism [31]: 3 nM
Drug metabolism [32]: metabolite_detected
Drug metabolism [33]: metabolite_detected
Drug metabolism [34]: metabolite_not_detected
Drug uptake [21]: 4 µg
Drug metabolism [35]: metabolite_not_detected
Compound: Cc1cccc(Nc2ccccc2C(=O)O)c1C [MEFENAMIC ACID]

Second part, the compound before the results:

Compound: Cc1cc(CC(=O)SC[C@H](NC(=O)CC[C@H](N)C(=O)O)C(=O)NCC(=O)O)n(C)c1C(=O)c1ccc(Cl)cc1
half-life [1]: 0.8 min

Compound: Cc1cccc(Nc2ccccc2C(=O)SCCNC(=O)CCNC(=O)C(O)C(C)(C)COP(=O)(O)OP(=O)(O)OC[C@H]2O[C@@H](n3cnc4c(N)ncnc43)[C@H](O)[C@@H]2OP(=O)(O)O)c1C (some centres undefined)
Drug metabolism [2]: metabolite_detected
Drug metabolism [3]: 8.8 nM
Drug metabolism [4]: 3.8 nM
Drug metabolism [5]: 6 nM
Stability [6]: Stable

Compound: CC(C)Cc1ccc(C(C)C(=O)SC[C@H](NC(=O)CC[C@H](N)C(=O)O)C(=O)NCC(=O)O)cc1 (some centres undefined)
metabolised at 0.5 h, 1 µM [7]: 11%
half-life [1]: 4 min
Drug metabolism [8]: 440 nM
Drug metabolism [9]: 440 nM

Compound: N[C@@H](CCC(=O)N[C@@H](CSC(=O)Cc1ccccc1Nc1c(Cl)cccc1Cl)C(=O)NCC(=O)O)C(=O)O
Stability [10]: Unstable
half-life [1]: 1 min
